From publication PMC11362645 (International Journal for Parasitology: Parasites and …, 2024) come the findings set out here.

The subject of one data set is E. tenella sporozoites. As to the kind of experiment: In vitro viability assay for E. tenella sporozoites. Conditions: criteria of Isah et al., 2016: high, moderate, low/no potency. The data set is classed as cell-based, Eimeria tenella. The method in brief:
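E. tenella OPU strain oocysts were sporulated in ~0.1% potassium dichromate at 28 °C and hypochlorite-treated. Sporocysts were excysted for 1–2 h at 41 °C in HBSS with 1% taurodeoxycholic acid and 0.25% trypsin. Sporozoites at 5×10^6/ml in phenol-red-free RPMI 1640 with antibiotics got test compound (screen 100 μM; IC50 range 1–100 μM) for 24 h at 37 °C, 5% CO2. Cell Count Reagent SF was then added for 3 h. Viability was expressed relative to DMSO = 100%.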

In data set [1] the test system is Madin-Darby bovine kidney (MDBK) cells. Kind of data set: In vitro MTT cytotoxicity assay on MDBK cells. The settings on record: MDBK cells; for Maximum non-toxic concentration: highest concentration with no significant effect on cell viability. The class given is cell-based. In outline: (§1)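 MDBK cells (NBL-1) were kept in MEM with 10% FBS and penicillin/streptomycin at 37 °C, 5% CO2, and passaged with Accutase at ~70% confluence. Cells were seeded at 2×10^4/well and grown 24 h. Test compound was added at final 0.1, 1, 10, 50 or 100 μM, with a DMSO solvent control, for 24 h. MTT was added for 2 h, formazan dissolved in 99% isopropanol, and A562 read. Viability = compound/DMSO ×100. Maximum non-toxic concentration = highest concentration with no significant viability effect. Three repeats.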
Background: Tetrazolium assays rely on reduction of a dye to a coloured formazan, in cell work by metabolically active cells.

The nature of data set [2]: In vitro MTT cytotoxicity assay on MDBK cells. The data set is classed as cell-based, bovine. The settings on record: bovine, MDBK cells (NBL-1 strain). In outline:
as §1

As a reminder, the viability is a read-out of living cells in per cent, often relative to untreated cells. Take `CC1(C)CC[C@]2(C(=O)O)CC[C@]3(C)C(=CC[C@@H]4[C@@]5(C)CC[C@H](O)C(C)(C)[C@@H]5CC[C@]43C)[C@@H]2C1` [Component C-5, Oleanolic acid]: the “Potency of anti-parasitical effect against Eimeria parasites (category by IC50)” value in the data set with E. tenella sporozoites is “high potency”. Further, the “Concentration that significantly reduced the viability of MDBK cells” value in data set [1] (24 h, MTT) is 100 µM. For the same compound, the “Maximum non-toxic concentration” value in data set [1] came to 50 µM. In data set [2], the viability at 24 h, 0.1 µM turned out to be 99.9%; the viability at 24 h, 1 µM was determined as 99.2%; the viability at 24 h, 10 µM came out at 102%; the viability at 24 h, 50 µM amounted to 105%. Also, the viability at 24 h, 100 µM in data set [2] was found to be 16.2%.
As to `C[C@H]1[C@H](C)CC[C@]2(C(=O)O)CC[C@]3(C)C(=CC[C@@H]4[C@@]5(C)CC[C@H](O)C(C)(C)[C@@H]5CC[C@]43C)[C@H]12` [Component D-3, Ursolic acid], the “Potency of anti-parasitical effect against Eimeria parasites (category by IC50)” value in the data set with E. tenella sporozoites is recorded as “low/no potency”. Moreover, the “Maximum non-toxic concentration” value in data set [1] is 10 µM. Besides, in data set [2], the viability at 24 h, 0.1 µM is 92.9%; the viability at 24 h, 1 µM worked out at 86.4%; the viability at 24 h, 10 µM was determined as 105%; the viability at 24 h, 50 µM was -13.1%. In data set [2], the viability at 24 h, 100 µM is -14.2%.
